Results: ChEMBL document CHEMBL1156693, “Novel N-(phosphonomethyl) glycine derivatives: Design, characterization and biological activity” (Eur J Med Chem, 2008)
Calls of active or inactive are those of the source. The calls are words filed in the database; no cut-off is given here.

Tests used:
Mus musculus [1] = experiment: Clastogenic effect on C57BL mouse assessed as number of metaphase chromosomal breaks in bone marrow cells at 3.5 mg/kg, ip after 24 hrs; format: functional; details: route intraperitoneal
Outline: (§1)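 Inbred male and female C57Bl mice (20.0 ± 1.5 g), groups of 3 males + 3 females, 5 controls given 0.9% NaCl. Single i.p. dose. Colchicine 40 mg/kg i.p. 1 h before femoral bone marrow harvest. Cells in 0.075 M KCl for 20 min at 37 °C, fixed in methanol–acetic acid (3:1), stained with 5% Giemsa. At least 50 metaphases scored per animal for breaks, fragments, centromere/centromeric and telomere/telomeric fusions. Mitotic index from 1500 cells per animal. Group mean ± SE.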

Mus musculus [2] = experiment: Clastogenic effect on C57BL mouse assessed as number of metaphase chromosomal fragments in bone marrow cells at 3.5 mg/kg, ip after 24 hrs; format: functional; details: route intraperitoneal; outline: as §1
Mus musculus [3] = experiment: Clastogenic effect on C57BL mouse assessed as number of metaphase chromosomal centromere/centromeric fusion in bone marrow cells at 3.5 mg/kg, ip after 24 hrs; format: functional; details: route intraperitoneal; outline: as §1
Mus musculus [4] = experiment: Clastogenic effect on C57BL mouse assessed as number of metaphase chromosome telomere/telomeric fusion in bone marrow cells at 3.5 mg/kg, ip after 24 hrs; format: functional; details: route intraperitoneal; outline: as §1
Mus musculus [5] = experiment: Clastogenic effect on C57BL mouse assessed as bone marrow cells with abberation at 3.5 mg/kg, ip after 24 hrs; format: functional; details: route intraperitoneal; outline: as §1
Mus musculus [6] = experiment: Clastogenic effect on C57BL mouse assessed as mitotic index in bone marrow cells at 3.5 mg/kg, ip after 24 hrs; format: functional; details: route intraperitoneal; outline: as §1
Mus musculus [7] = experiment: Clastogenic effect on C57BL mouse assessed as number of metaphase chromosomal breaks in bone marrow cells at 10 mg/kg, ip after 24 hrs; format: functional; details: route intraperitoneal
Outline: (§2)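 Inbred male and female C57Bl mice, groups of 3 males + 3 females, dosed i.p. (0.9% NaCl vehicle/negative control); mitomycin C 3.5 mg/kg positive control. Colchicine 40 mg/kg i.p. 1 h before femoral bone marrow harvest; hypotonic 0.075 M KCl 20 min at 37 °C, methanol-acetic acid fixation, Giemsa stain; ≥50 metaphases per animal scored; group mean ± SE.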

Mus musculus [8] = experiment: Clastogenic effect on C57BL mouse assessed as number of metaphase chromosomal breaks in bone marrow cells at 10 mg/kg, ip after 48 hrs; format: functional; details: route intraperitoneal; outline: as §2
Mus musculus [9] = experiment: Clastogenic effect on C57BL mouse assessed as number of metaphase chromosomal breaks in bone marrow cells at 100 mg/kg, ip after 24 hrs; format: functional; details: route intraperitoneal; outline: as §2
Mus musculus [10] = experiment: Clastogenic effect on C57BL mouse assessed as number of metaphase chromosomal breaks in bone marrow cells at 100 mg/kg, ip after 48 hrs; format: functional; details: route intraperitoneal; outline: as §2
Mus musculus [11] = experiment: Clastogenic effect on C57BL mouse assessed as number of metaphase chromosomal fragments in bone marrow cells at 10 mg/kg, ip after 24 hrs; format: functional; details: route intraperitoneal; outline: as §2
Mus musculus [12] = experiment: Clastogenic effect on C57BL mouse assessed as number of metaphase chromosomal fragments in bone marrow cells at 10 mg/kg, ip after 48 hrs; format: functional; details: route intraperitoneal; outline: as §2
Mus musculus [13] = experiment: Clastogenic effect on C57BL mouse assessed as number of metaphase chromosomal fragments in bone marrow cells at 100 mg/kg, ip after 24 hrs; format: functional; details: route intraperitoneal; outline: as §2
Mus musculus [14] = experiment: Clastogenic effect on C57BL mouse assessed as number of metaphase chromosomal fragments in bone marrow cells at 100 mg/kg, ip after 48 hrs; format: functional; details: route intraperitoneal; outline: as §2
Mus musculus [15] = experiment: Clastogenic effect on C57BL mouse assessed as number of metaphase chromosomal centromere/centromeric fusion in bone marrow cells at 10 mg/kg, ip after 24 hrs; format: functional; details: route intraperitoneal; outline: as §2
Mus musculus [16] = experiment: Clastogenic effect on C57BL mouse assessed as number of metaphase chromosomal centromere/centromeric fusion in bone marrow cells at 10 mg/kg, ip after 48 hrs; format: functional; details: route intraperitoneal; outline: as §2
Mus musculus [17] = experiment: Clastogenic effect on C57BL mouse assessed as number of metaphase chromosomal centromere/centromeric fusion in bone marrow cells at 100 mg/kg, ip after 24 hrs; format: functional; details: route intraperitoneal; outline: as §2
Mus musculus [18] = experiment: Clastogenic effect on C57BL mouse assessed as number of metaphase chromosomal centromere/centromeric fusion in bone marrow cells at 100 mg/kg, ip after 48 hrs; format: functional; details: route intraperitoneal; outline: as §2
Mus musculus [19] = experiment: Clastogenic effect on C57BL mouse assessed as number of metaphase chromosome telomere/telomeric fusion in bone marrow cells at 10 mg/kg, ip after 24 hrs; format: functional; details: route intraperitoneal; outline: as §2
Mus musculus [20] = experiment: Clastogenic effect on C57BL mouse assessed as number of metaphase chromosome telomere/telomeric fusion in bone marrow cells at 10 mg/kg, ip after 48 hrs; format: functional; details: route intraperitoneal; outline: as §2
Mus musculus [21] = experiment: Clastogenic effect on C57BL mouse assessed as number of metaphase chromosome telomere/telomeric fusion in bone marrow cells at 100 mg/kg, ip after 24 hrs; format: functional; details: route intraperitoneal; outline: as §2
Mus musculus [22] = experiment: Clastogenic effect on C57BL mouse assessed as number of metaphase chromosome telomere/telomeric fusion in bone marrow cells at 100 mg/kg, ip after 48 hrs; format: functional; details: route intraperitoneal; outline: as §2
Mus musculus [23] = experiment: Clastogenic effect on C57BL mouse assessed as bone marrow cells with abberation at 10 mg/kg, ip after 24 hrs; format: functional; details: route intraperitoneal; outline: as §2
Mus musculus [24] = experiment: Clastogenic effect on C57BL mouse assessed as bone marrow cells with abberation at 10 mg/kg, ip after 48 hrs; format: functional; details: route intraperitoneal; outline: as §2
Mus musculus [25] = experiment: Clastogenic effect on C57BL mouse assessed as bone marrow cells with abberation at 100 mg/kg, ip after 24 hrs; format: functional; details: route intraperitoneal; outline: as §2
Mus musculus [26] = experiment: Clastogenic effect on C57BL mouse assessed as bone marrow cells with abberation at 100 mg/kg, ip after 48 hrs; format: functional; details: route intraperitoneal; outline: as §2
Mus musculus [27] = experiment: Clastogenic effect on C57BL mouse assessed as mitotic index in bone marrow cells at 10 mg/kg, ip after 24 hrs; format: functional; details: route intraperitoneal
Outline: (§3)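 C57Bl mice (3 males + 3 females per group) given compound i.p.; saline controls. Colchicine 40 mg/kg i.p. 1 h before bone marrow harvest from femur; hypotonic KCl, fixed, Giemsa-stained slides. Mitotic index = dividing cells counted among 1500 cells per animal; per-animal values averaged as group mean ± SE.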

Mus musculus [28] = experiment: Clastogenic effect on C57BL mouse assessed as mitotic index in bone marrow cells at 10 mg/kg, ip after 48 hrs; format: functional; details: route intraperitoneal; outline: as §3
Mus musculus [29] = experiment: Clastogenic effect on C57BL mouse assessed as mitotic index in bone marrow cells at 100 mg/kg, ip after 24 hrs; format: functional; details: route intraperitoneal; outline: as §3
Mus musculus [30] = experiment: Clastogenic effect on C57BL mouse assessed as mitotic index in bone marrow cells at 100 mg/kg, ip after 48 hrs; format: functional; details: route intraperitoneal; outline: as §3
HL-60 = experiment: Cytotoxicity against human HL60 cells after 72 hrs by MTT assay; format: functional, cell-based; details: HL-60, 72 h
Outline: (§4)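 Cells at 37 °C, 5% CO2; 293T in DMEM, others in RPMI 1640, both with 2 mM L-glutamine and 10% FCS. Seeded 10⁴ cells/well, 24 h preincubation, then compounds 0.195–200 µM (DMSO ≤1% final) for 72 h continuous. MTT added, 4 h, formazan dissolved in 5% formic acid-acidified DMSO, absorbance read; IC50 = concentration giving 50% survival decrease.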

LAMA-84 = experiment: Cytotoxicity against human LAMA-84 cells after 72 hrs by MTT assay; format: functional, cell-based; details: LAMA-84, 72 h; outline: as §4
K562 = experiment: Cytotoxicity against human K562 cells after 72 hrs by MTT assay; format: functional, cell-based; details: K562, 72 h; outline: as §4
DOHH-2 [31] = experiment: Cytotoxicity against human DOHH2 cells after 72 hrs by MTT assay; format: functional, cell-based; details: DOHH-2, 72 h; outline: as §4
HD-MY-Z = experiment: Cytotoxicity against human HD-MY-Z cells after 72 hrs by MTT assay; format: functional, cell-based; outline: as §4
EJ = experiment: Cytotoxicity against human EJ cells after 72 hrs by MTT assay; format: functional, cell-based; outline: as §4
[32] = Cytotoxicity against human 293T after 72 hrs by MTT assay; format: cell-based; details: HEK-293T; outline: as §4
DOHH-2 [33] = experiment: Induction of apoptosis in human DOHH2 cells assessed as increase in histone-associated oligonucleotide level after 24 hrs by ELISA; format: functional, cell-based
Outline: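 DOHH-2 cells exposed 24 h to equitoxic compound concentrations versus untreated control; cytosolic fractions of 1 × 10⁴ cells used in sandwich ELISA (anti-histone capture, peroxidase-conjugated anti-DNA detection) for histone-associated DNA fragments, read at 405 nm; means ± SD of three independent experiments.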

SMILES | Activity (Mus musculus [7]) | Activity (Mus musculus [8]) | Activity (Mus musculus [9]) | Activity (Mus musculus [10]) | Activity (Mus musculus [11]) | Activity (Mus musculus [12]) | Activity (Mus musculus [13]) | Activity (Mus musculus [14]) | Activity (Mus musculus [15]) | Activity (Mus musculus [16]) | Activity (Mus musculus [17]) | Activity (Mus musculus [18]) | Activity (Mus musculus [19]) | Activity (Mus musculus [20]) | Activity (Mus musculus [21]) | Activity (Mus musculus [22]) | Activity (Mus musculus [23]) | Activity (Mus musculus [24]) | Activity (Mus musculus [25]) | Activity (Mus musculus [26]) | further results
CO[C@@]12[C@H](COC(N)=O)C3=C(C(=O)C(C)=C(N)C3=O)N1C[C@@H]1N[C@@H]12 [MITOMYCIN] | – | – | – | – | – | – | – | – | – | – | – | – | – | – | – | – | – | – | – | – | Activity (Mus musculus [1]): 10; Activity (Mus musculus [2]): 13; Activity (Mus musculus [3]): 11; Activity (Mus musculus [4]): 0; Activity (Mus musculus [5]): 46.67%; Activity (Mus musculus [6]): 5.49%
COP(=O)(CNC1(C(=O)O)CCCCC1)OC | 4 | 6 | 7 | 14 | 0 | 1 | 1 | 0 | 11 | 9 | 20 | 12 | 0 | 0 | 0 | 0 | 5.33% | 5.33% | 8.34% | 7.42% | Activity (Mus musculus [27]): 7.27%; Activity (Mus musculus [28]): 6.71%; Activity (Mus musculus [29]): 7.15%; Activity (Mus musculus [30]): 9.23%; IC50 (HL-60): 136 µM; IC50 (LAMA-84): 98.6 µM; IC50 (K562): 128 µM; IC50 (DOHH-2 [31]): 84.2 µM; IC50 (HD-MY-Z): 164 µM; IC50 (EJ): 116 µM; IC50 [32]: > 200 µM
COP(=O)(CNC1(C(=O)O)CCCCCCCCCCC1)OC | 4 | 2 | 4 | 6 | 2 | 1 | 0 | 6 | 11 | 12 | 11 | 11 | 0 | 0 | 0 | 2 | 5.57% | 5% | 4.29% | 10% | Activity (Mus musculus [27]): 11.13%; Activity (Mus musculus [28]): 8.6%; Activity (Mus musculus [29]): 11.82%; Activity (Mus musculus [30]): 12.82%; IC50 (HL-60): 41.4 µM; IC50 (LAMA-84): 67.3 µM; IC50 (K562): 47.1 µM; IC50 (DOHH-2 [31]): 20.1 µM; IC50 (HD-MY-Z): 67.3 µM; IC50 (EJ): 111 µM; IC50 [32]: 159 µM; Activity (DOHH-2 [33]): Active
